Laboratory results from ChEMBL document CHEMBL3414516, “Novel pyridyl substituted 4,5-dihydro-[1,2,4]triazolo[4,3-a]quinolines as potent and selective aldosterone synthase inhibitors with improved in vitro metabolic stability” (J Med Chem, 2015).

What was measured:
[1] = molecular target: T1, Steroid 17-alpha-hydroxylase/17,20 lyase (Homo sapiens, UniProt P05093); experiment: Inhibition of human CYP17 expressed in Escherichia coli coexpressing human CYP17 and NADPH-P450 reductase
T1 sequence (P05093 whole entry): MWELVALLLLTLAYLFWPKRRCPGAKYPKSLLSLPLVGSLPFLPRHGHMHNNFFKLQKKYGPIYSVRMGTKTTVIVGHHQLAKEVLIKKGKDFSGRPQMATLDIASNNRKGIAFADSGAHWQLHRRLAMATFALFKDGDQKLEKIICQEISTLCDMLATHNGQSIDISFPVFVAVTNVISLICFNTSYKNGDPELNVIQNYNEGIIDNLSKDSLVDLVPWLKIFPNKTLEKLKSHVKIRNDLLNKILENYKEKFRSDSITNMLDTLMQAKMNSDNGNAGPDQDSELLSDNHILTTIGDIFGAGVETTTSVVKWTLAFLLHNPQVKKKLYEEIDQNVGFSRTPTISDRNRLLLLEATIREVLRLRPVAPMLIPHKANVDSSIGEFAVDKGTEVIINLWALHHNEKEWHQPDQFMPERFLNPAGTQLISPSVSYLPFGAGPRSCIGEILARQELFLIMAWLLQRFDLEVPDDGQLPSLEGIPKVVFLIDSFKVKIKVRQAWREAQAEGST

[2] = molecular target: T2, Cytochrome P450 11B1, mitochondrial (Homo sapiens, UniProt P15538); experiment: Inhibition of human CYP11B1 expressed in V79 MZh cells using [14C]-deoxycorticosterone substrate incubated for 6 hrs by HPTLC method; format: cell-based, V79MZh
T2 sequence (P15538 whole entry): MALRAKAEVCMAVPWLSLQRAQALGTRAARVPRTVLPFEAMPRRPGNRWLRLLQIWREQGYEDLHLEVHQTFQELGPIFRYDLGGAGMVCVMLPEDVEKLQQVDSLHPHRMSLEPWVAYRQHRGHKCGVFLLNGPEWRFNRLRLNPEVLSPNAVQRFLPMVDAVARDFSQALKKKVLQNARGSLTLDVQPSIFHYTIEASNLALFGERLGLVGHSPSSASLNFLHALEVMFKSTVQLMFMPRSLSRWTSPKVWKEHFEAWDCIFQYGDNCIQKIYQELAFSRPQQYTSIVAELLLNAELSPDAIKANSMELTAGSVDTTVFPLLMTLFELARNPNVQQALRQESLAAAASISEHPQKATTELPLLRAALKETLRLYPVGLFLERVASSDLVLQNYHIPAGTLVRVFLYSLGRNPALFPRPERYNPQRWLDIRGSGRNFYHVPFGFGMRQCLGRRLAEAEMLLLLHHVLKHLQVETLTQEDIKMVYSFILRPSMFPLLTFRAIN
Outline: (§1)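 V79 MZh cells expressing human CYP11B1 or CYP11B2 were incubated 6 h with [¹⁴C]-deoxycorticosterone and inhibitor at various concentrations. Steroids were extracted with ethyl acetate, separated by HPTLC and quantified by phosphoimager.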

[3] = molecular target: T3, Cytochrome P450 11B2, mitochondrial (Homo sapiens, UniProt P19099); experiment: Inhibition of human CYP11B2 expressed in V79 MZh cells using [14C]-deoxycorticosterone substrate incubated for 6 hrs by HPTLC method; format: cell-based, V79MZh; outline: as §1
T3 sequence (P19099 whole entry): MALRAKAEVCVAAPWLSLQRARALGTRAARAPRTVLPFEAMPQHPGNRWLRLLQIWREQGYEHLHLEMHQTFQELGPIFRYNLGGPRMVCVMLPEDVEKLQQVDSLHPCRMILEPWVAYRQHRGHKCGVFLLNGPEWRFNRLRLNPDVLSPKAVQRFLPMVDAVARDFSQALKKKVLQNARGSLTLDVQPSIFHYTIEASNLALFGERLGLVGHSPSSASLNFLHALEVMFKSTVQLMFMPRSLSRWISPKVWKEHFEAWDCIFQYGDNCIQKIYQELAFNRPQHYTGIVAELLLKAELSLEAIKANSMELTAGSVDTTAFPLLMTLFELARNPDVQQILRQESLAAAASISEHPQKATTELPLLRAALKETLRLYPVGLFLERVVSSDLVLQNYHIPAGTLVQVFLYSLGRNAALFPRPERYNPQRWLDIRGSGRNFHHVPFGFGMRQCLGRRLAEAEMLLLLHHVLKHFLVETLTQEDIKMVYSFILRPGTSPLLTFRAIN

Aromatase = molecular target: T4, Aromatase (Homo sapiens, UniProt P11511); experiment: Inhibition of CYP19 in human placental microsomes using [1beta-3H]androstenedione substrate; parameters: species or system Placenta
T4 sequence (P11511 whole entry): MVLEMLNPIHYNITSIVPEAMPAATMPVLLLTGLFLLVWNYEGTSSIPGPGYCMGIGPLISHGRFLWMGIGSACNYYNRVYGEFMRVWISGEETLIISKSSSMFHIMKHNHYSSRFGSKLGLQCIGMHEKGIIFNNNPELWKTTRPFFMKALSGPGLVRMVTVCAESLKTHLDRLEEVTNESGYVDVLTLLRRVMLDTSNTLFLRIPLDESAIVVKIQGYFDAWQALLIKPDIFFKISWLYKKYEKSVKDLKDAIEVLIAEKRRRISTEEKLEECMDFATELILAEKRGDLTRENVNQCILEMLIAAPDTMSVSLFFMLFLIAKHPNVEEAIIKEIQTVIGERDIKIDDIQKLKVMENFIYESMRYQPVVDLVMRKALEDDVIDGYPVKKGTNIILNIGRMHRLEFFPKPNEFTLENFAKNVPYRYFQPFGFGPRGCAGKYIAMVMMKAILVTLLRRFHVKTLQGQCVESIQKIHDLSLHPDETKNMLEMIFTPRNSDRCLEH

Homo sapiens = organism: Homo sapiens; experiment: Selectivity index, ratio of IC50 for human CYP11B1 to IC50 human CYP11B2
Cytochrome P450 2C19 = Cytochrome P450 2C19 (Homo sapiens, UniProt P33261); experiment: Inhibition of human recombinant CYP2C19 using smephenytoin substrate by LC-MS/MS method; format: ADME
Chain of Cytochrome P450 2C19 (P33261 whole entry): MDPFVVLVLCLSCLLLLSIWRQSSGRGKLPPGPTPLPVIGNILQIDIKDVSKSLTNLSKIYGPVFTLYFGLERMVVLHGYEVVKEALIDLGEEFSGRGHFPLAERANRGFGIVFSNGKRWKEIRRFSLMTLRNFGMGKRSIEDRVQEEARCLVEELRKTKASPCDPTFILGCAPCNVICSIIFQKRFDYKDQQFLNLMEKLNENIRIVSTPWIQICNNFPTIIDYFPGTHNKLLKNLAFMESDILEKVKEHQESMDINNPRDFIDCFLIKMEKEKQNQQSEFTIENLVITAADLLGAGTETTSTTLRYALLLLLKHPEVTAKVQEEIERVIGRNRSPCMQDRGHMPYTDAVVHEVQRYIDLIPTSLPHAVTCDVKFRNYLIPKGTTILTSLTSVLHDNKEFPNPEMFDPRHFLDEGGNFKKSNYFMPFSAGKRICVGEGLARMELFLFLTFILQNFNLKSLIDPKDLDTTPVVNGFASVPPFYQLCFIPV
Outline: (§2)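 Compounds tested in duplicate at six concentrations up to 50 μM. Acetonitrile quench at one time point, then LC–MS/MS of probe metabolites. Metabolites were normalized to vehicle controls and IC50 calculated.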

[4] = Intrinsic clearance in human hepatic microsomes at 1 uM in presence of NADPH system by LC-MS/MS method; format: ADME; conditions: liver microsomes, read-out: CLH
Outline: (§3)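 Pooled mixed-gender human liver microsomes at 0.5 mg/mL final protein in potassium phosphate–MgCl₂ buffer (100 mM, pH 7.4). Compound at 1 μM final with NADPH system, 37 °C. Samples at 2, 5, 15, 30 and 45 min, quenched with acetonitrile, vortexed, centrifuged, and supernatant analysed by LC–MS/MS.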

Cytochrome P450 2D6 = Cytochrome P450 2D6 (Homo sapiens, UniProt P10635); experiment: Inhibition of human recombinant CYP2D6 using bufuralol substrate by LC-MS/MS method; format: ADME; outline: as §2
Chain of Cytochrome P450 2D6 (P10635 whole entry): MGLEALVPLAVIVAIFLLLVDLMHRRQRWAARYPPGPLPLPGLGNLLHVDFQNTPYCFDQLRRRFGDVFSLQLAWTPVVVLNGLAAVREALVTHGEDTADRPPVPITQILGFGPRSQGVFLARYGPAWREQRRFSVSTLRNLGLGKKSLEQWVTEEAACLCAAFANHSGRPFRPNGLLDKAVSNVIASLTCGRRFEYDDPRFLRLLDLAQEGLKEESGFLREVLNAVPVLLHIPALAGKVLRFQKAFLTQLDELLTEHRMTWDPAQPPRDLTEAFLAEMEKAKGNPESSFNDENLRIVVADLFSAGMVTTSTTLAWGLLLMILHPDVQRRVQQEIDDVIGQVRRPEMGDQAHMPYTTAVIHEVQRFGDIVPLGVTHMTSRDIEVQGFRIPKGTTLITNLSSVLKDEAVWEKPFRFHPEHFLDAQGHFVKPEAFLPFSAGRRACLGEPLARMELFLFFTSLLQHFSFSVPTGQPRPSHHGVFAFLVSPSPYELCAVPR

Cytochrome P450 3A4 = Cytochrome P450 3A4 (Homo sapiens, UniProt P08684); experiment: Inhibition of human recombinant CYP3A4 using midazolam substrate by LC-MS/MS method; format: ADME; outline: as §2
Chain of Cytochrome P450 3A4 (P08684 whole entry): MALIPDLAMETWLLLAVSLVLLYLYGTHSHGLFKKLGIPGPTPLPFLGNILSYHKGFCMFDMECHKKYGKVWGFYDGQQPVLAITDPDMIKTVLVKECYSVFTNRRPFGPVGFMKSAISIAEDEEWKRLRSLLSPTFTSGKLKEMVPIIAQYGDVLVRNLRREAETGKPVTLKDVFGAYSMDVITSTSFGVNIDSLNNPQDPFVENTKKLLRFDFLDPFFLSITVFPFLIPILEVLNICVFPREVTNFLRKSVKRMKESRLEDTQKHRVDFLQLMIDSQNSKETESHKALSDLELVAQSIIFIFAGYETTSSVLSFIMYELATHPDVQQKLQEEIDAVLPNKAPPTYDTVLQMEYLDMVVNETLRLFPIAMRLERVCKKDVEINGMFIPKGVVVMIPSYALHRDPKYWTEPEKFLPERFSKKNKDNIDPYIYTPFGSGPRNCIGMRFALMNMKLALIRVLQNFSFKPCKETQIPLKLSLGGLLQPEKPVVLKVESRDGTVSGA

[5] = Half life in human hepatic microsomes at 1 uM in presence of NADPH system by LC-MS/MS method; format: ADME, Microsome; conditions: liver microsomes; outline: as §3
Cytochrome P450 2C9 = Cytochrome P450 2C9 (Homo sapiens, UniProt P11712); experiment: Inhibition of human recombinant CYP2C9 using diclofenac substrate by LC-MS/MS method; format: ADME; outline: as §2
Chain of Cytochrome P450 2C9 (P11712 whole entry): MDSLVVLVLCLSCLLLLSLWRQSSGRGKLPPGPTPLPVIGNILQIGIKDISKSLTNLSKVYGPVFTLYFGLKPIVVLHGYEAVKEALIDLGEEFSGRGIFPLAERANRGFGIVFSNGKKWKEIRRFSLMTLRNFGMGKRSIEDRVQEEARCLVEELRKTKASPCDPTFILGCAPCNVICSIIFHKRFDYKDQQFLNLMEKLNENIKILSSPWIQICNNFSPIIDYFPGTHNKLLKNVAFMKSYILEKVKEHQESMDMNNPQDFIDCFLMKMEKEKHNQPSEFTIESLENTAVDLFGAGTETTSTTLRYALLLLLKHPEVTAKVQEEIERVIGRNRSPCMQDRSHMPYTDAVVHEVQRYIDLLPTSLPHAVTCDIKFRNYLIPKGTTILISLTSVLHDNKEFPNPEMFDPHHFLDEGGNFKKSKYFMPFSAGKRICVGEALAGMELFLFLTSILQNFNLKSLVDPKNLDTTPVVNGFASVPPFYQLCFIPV

Cytochrome P450 1A2 = molecular target: T5, Cytochrome P450 1A2 (Homo sapiens, UniProt P05177); experiment: Inhibition of human recombinant CYP1A2 using phenacetin substrate by LC-MS/MS method; format: ADME; outline: as §2
T5 sequence (P05177 whole entry): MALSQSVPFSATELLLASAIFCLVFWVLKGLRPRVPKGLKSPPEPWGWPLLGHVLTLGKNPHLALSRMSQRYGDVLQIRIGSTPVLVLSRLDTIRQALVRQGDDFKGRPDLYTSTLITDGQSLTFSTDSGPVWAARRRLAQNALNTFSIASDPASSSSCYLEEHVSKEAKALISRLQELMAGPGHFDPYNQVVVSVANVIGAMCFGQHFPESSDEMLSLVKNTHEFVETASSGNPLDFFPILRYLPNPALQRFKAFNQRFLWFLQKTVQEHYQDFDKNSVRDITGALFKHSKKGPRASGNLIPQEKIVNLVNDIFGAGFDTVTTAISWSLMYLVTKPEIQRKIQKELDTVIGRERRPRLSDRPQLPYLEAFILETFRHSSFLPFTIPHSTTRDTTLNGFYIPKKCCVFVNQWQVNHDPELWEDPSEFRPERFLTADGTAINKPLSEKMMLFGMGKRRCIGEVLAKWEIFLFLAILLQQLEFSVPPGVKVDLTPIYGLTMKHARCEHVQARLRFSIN

[6] = Stability in human hepatic microsomes assessed as unchanged compound level at 1 uM after 120 mins in presence of NADPH system by LC-MS/MS method; format: ADME, Microsome; conditions: liver microsomes, read-out: Stability

| Compound | IC50 [1] | IC50 [2] | IC50 [3] | IC50 (Aromatase) | Ratio IC50 (Homo sapiens) | other results |
| --- | --- | --- | --- | --- | --- | --- |
| Fc1cc(-c2cccnc2)cc2c1-n1c(nnc1-c1ccncc1)CC2 | > 10 µM | > 10 µM | > 10 µM | > 10 µM | – | – |
| CC(C)c1nnc2n1-c1cc(F)c(-c3cccnc3)cc1CC2 | > 10 µM | > 10 µM | > 10 µM | > 10 µM | – | – |
| Fc1cc2c(cc1-c1cccnc1)CCc1nnc(Cc3ccccc3)n1-2 | > 10 µM | > 10 µM | 4.35 µM | > 10 µM | – | – |
| CC(=O)c1cncc(-c2cc(F)c3c(c2)CCc2nnc(C)n2-3)c1 | > 10 µM | – | – | > 10 µM | 78 | – |
| Cc1nnc2n1-c1c(F)cc(-c3cncc(C#N)c3)cc1CC2 | > 10 µM | > 10 µM | 1.18 µM | > 10 µM | – | – |
| CCc1nnc2n1-c1c(F)cc(-c3cccnc3)cc1CC2 | > 10 µM | > 10 µM | 0.542 µM | > 10 µM | – | – |
| Fc1cc2c(cc1-c1cccnc1)CCc1nncn1-2 | > 10 µM | – | – | > 10 µM | 32 | – |
| Fc1cc(-c2cccnc2)cc2c1-n1c(nnc1-c1ccccc1)CC2 | > 10 µM | > 10 µM | > 10 µM | > 10 µM | – | – |
| Cc1nnc2n1-c1c(F)cc(-c3cncc(C(C)O)c3)cc1CC2 (configuration not stated) | > 10 µM | – | – | > 10 µM | 138 | – |
| Cc1c(F)cncc1-c1cc(F)c2c(c1)CCc1nnc(C)n1-2 | > 10 µM | 4.52 µM | 0.0195 µM | > 10 µM | 232 | – |
| Cc1nnc2n1-c1c(F)cc(-c3cncc(F)c3)cc1CC2 | > 10 µM | – | 0.0897 µM | > 10 µM | 329 | IC50 (Cytochrome P450 2C19): > 50 µM; microsomal CLint at 1 µM [4]: 12 µL/min/mg; IC50 (Cytochrome P450 2D6): > 50 µM; IC50 (Cytochrome P450 3A4): > 50 µM; half-life at 1 µM [5]: > 2 h; IC50 (Cytochrome P450 2C9): > 50 µM; IC50 (Cytochrome P450 1A2): > 50 µM |
| Cc1nnc2n1-c1cc(F)c(-c3cccnc3)cc1CC2 | > 10 µM | – | – | > 10 µM | 96 | – |
| Fc1cc2c(cc1-c1cccnc1)CCc1nnc(-c3ccncc3)n1-2 | > 10 µM | > 10 µM | > 10 µM | > 10 µM | – | – |
| Cc1nnc2n1-c1c(F)cc(-c3cncc4ccccc34)cc1CC2 | > 10 µM | – | – | > 10 µM | 49 | – |
| COc1cncc(-c2cc(F)c3c(c2)CCc2nnc(C)n2-3)c1 | > 10 µM | – | – | > 10 µM | 89 | – |
| CCc1nnc2n1-c1cc(F)c(-c3cccnc3)cc1CC2 | > 10 µM | > 10 µM | 0.979 µM | > 10 µM | – | – |
| Fc1cc(-c2cccnc2)cc2c1-n1cnnc1CC2 | > 10 µM | – | – | > 10 µM | 94 | – |
| Cc1nnc2n1-c1c(F)cc(-c3cccnc3)cc1CC2 | > 10 µM | – | – | > 10 µM | 272 | half-life at 1 µM [5]: > 2 h |
| Fc1cc2c(cc1-c1cccnc1)CCc1nnc(-c3ccccc3)n1-2 | > 10 µM | > 10 µM | > 10 µM | > 10 µM | – | – |
| O=C(c1ccccc1)c1nnc2n1-c1c(F)cc(-c3cccnc3)cc1CC2 | > 10 µM | > 10 µM | 0.708 µM | > 10 µM | – | – |
| Cc1ccncc1-c1cc(F)c2c(c1)CCc1nnc(C)n1-2 | > 10 µM | – | 0.0042 µM | > 10 µM | 422 | IC50 (Cytochrome P450 2C19): > 50 µM; remaining at 2 h, 1 µM [6]: 80%; microsomal CLint at 1 µM [4]: 4 µL/min/mg; IC50 (Cytochrome P450 2D6): > 50 µM; IC50 (Cytochrome P450 3A4): > 50 µM; half-life at 1 µM [5]: > 2 h; IC50 (Cytochrome P450 2C9): > 50 µM; IC50 (Cytochrome P450 1A2): > 50 µM |
| Cc1nnc2n1-c1c(F)cc(-c3cncc(-c4ccccc4)c3)cc1CC2 | > 10 µM | – | – | > 10 µM | 60 | – |
| Fc1cncc(-c2cc(F)c3c(c2)CCc2nncn2-3)c1 | > 10 µM | > 10 µM | 0.335 µM | > 10 µM | – | – |
| Cc1c(F)cncc1-c1cc(F)c2c(c1)CCc1nncn1-2 | > 10 µM | 5.7 µM | 0.0425 µM | > 10 µM | 134 | – |
| CC(C)c1nnc2n1-c1c(F)cc(-c3cccnc3)cc1CC2 | > 10 µM | > 10 µM | > 10 µM | > 10 µM | – | – |
| Cc1nnc2n1-c1c(F)cc(-c3cncc(C(F)(F)F)c3)cc1CC2 | > 10 µM | – | – | > 10 µM | 63 | – |
